Experiments:
HepG2 cells [1] = assay: MTT assay for cell viability/proliferation, HepG2; assay type: cell-based; details: Homo sapiens, HepG2, 24 h; for IC80: read-out: IC80 of glycolysis inhibitors; for IC50: read-out: IC50 HepG2
HepG2 cells [2] = assay: Cell cycle analysis by flow cytometry; assay type: cell-based, human; details: HepG2, 24 h
Summary of the method: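 Treatments: A-375 cells with test compound at 0, 1, 3, 5 μM; HepG2 cells untreated, 2-DG 20 mM, test compound 4 μM, or 20 mM + 4 μM; all 24 h. 1 × 10^6 cells washed twice in PBS and fixed overnight in 70% ice-cold ethanol. Stained 30 min at 4°C in the dark with 1% Triton X-100, 0.01% RNase, 0.05% PI. Flow cytometry, three experiments.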

HepG2 cells [3] = assay: Annexin V-FITC/PI double staining, HepG2; assay type: cell-based, human; details: HepG2, 24 h, single drug 2-DG (Fig. 5b: 40 mM)
Summary of the method: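 HepG2 cells exposed 24 h to test compound, 2-DG, or both. 3 × 10^5 cells harvested, PBS-washed twice, stained with Annexin V-FITC and PI for 15 min in the dark, then analysed by flow cytometry. Quadrants: Annexin V−/PI− healthy, V+/PI− early apoptotic, V+/PI+ late apoptotic/necrotic, V−/PI+ necrotic. Three experiments.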

caspase-3 = assay: Caspase-3 activity assay in HepG2 lysates; assay type: cell-based, human; details: HepG2, 24 h; 2-DG 10, 20 mM; UA-4 2, 4 μM; 10 + 2, 20 + 4
Summary of the method: (§1)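 Lysates were prepared from HepG2 cells treated 24 h with 2-DG (0, 10, 20 mM), test compound (0, 2, 4 μM) or combinations (10 + 2, 20 + 4). Lysates were incubated 4 h at 37°C with pNA substrate: Ac-DEVD-pNA (caspase-3), Ac-IETD-pNA (caspase-8) or Ac-LEHD-pNA (caspase-9). Absorbance at 405 nm, normalised to protein concentration.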

caspase-8 = assay: Caspase-8 activity assay in HepG2 lysates; assay type: cell-based, human; details: HepG2, 24 h; 2-DG 10, 20 mM; UA-4 2, 4 μM; 10 + 2, 20 + 4
Summary of the method: as §1

caspase-9 = assay: Caspase-9 activity assay in HepG2 lysates; assay type: cell-based, human; details: HepG2, 24 h; 2-DG 10, 20 mM; UA-4 2, 4 μM; 10 + 2, 20 + 4
Summary of the method: as §1

hexokinase (HK) = assay: Hexokinase activity assay in HepG2 cells; assay type: cell-based, human; details: HepG2, 24 h
HepG2 cells [4] = assay: Intracellular ATP, luciferase-luciferin assay; assay type: cell-based, human; details: HepG2, 24 h of treatment (method: 12-h incubation)
Summary of the method: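 HepG2 cells seeded at 3 × 10^5/well and grown 24 h. Then incubated 12 h with 2-DG (0, 10, 20, 40 mM), test compound (0, 2, 4, 6 μM) or combinations (10 + 2, 20 + 4, 40 + 6). Cells PBS-washed, lysed on ice, and ATP read by luciferase–luciferin luminescence. Values normalised to protein and expressed as % of control mean.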

HepG2 cells [5] = assay: Lactate production assay; assay type: cell-based, human; details: HepG2, 24 h; UA-4 2, 4 and 6 μM
Summary of the method: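 HepG2 cells (3 × 10^5/well) treated 24 h with 2-DG (0, 10, 20, 40 mM), test compound (0, 2, 4, 6 μM) or combinations (10 + 2, 20 + 4, 40 + 6). Lactate in culture supernatant measured by kit at OD 530 nm and normalised to cell number. Medium background subtracted; means ± SD of triplicate wells.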

AGS cells = assay: MTT assay for cell viability/proliferation, AGS; assay type: cell-based; details: Homo sapiens, 24 h, read-out: IC50 AGS
Summary of the method: (§2)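 Cells grown in RPMI 1640 with 10% heat-inactivated FBS and penicillin/streptomycin at 37°C, 5% CO2. Plated at 1 × 10^4/well overnight, then treated 24 h with graded test compound (DMSO stock diluted in medium, 0.1% DMSO final; vehicle control 0.1% DMSO). MTT added 4 h in phenol-red-free, serum-free medium; formazan dissolved in DMSO; A492. IC50 = concentration giving 50% growth inhibition; ≥3 repeats.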

A-375 cells = assay: MTT assay for cell viability/proliferation, A-375; assay type: cell-based; details: Homo sapiens, A-375, 24 h, read-out: IC50 A-375
Summary of the method: as §2

HeLa cells = assay: MTT assay for cell viability/proliferation, HeLa; assay type: cell-based; details: Homo sapiens, 24 h, read-out: IC50 HeLa
Summary of the method: as §2

HELF cells = assay: MTT assay, normal counterpart cell line HELF; assay type: cell-based; details: Homo sapiens, 24 h, read-out: IC50 HELF
Summary of the method: as §2

[6] = tested on: four cancer cell lines (HepG2, AGS, A-375, HeLa); assay: MTT assay, range over four cancer cell lines; assay type: cell-based; details: Homo sapiens, read-out: IC50 to suppress cell proliferation
Summary of the method: as §2

| IC50 (HepG2 cells [1]) [µM] | IC50 (AGS cells) [µM] | IC50 (A-375 cells) [µM] | IC50 (HeLa cells) [µM] | SMILES | IC80 (HepG2 cells [1]) [µM] | IC50 (HELF cells) [µM] | further results |
| --- | --- | --- | --- | --- | --- | --- | --- |
| – | – | – | – | O=CC[C@@H](O)[C@H](O)[C@H](O)CO [Compound 2-DG, 2-Deoxy-D-glucose] | 50000 | – | cell cycle arrest (in words) (HepG2 cells [2]): cell cycle arrest in G2/M; apoptosis (HepG2 cells [3]): 13.7%; activity of caspase-3 (caspase-3): dose-dependently increased; activity of caspase-8 (caspase-8): dose-dependently increased; activity of caspase-9 (caspase-9): dose-dependently increased; total hexokinase (HK) activity (in words) (hexokinase (HK)): reduce the activity of hexokinase; intracellular ATP concentration (in words) (HepG2 cells [4]): slightly decreased; lactate production (in words) (HepG2 cells [5]): decreased lactate production |
| – | – | – | – | c1ccc([C@H]2CN3CCSC3=N2)cc1 [LM, levamisole] | 2500 | – | – |
| 68.8 ± 3.71 | 43.2 ± 2.13 | 57.6 ± 3.21 | 33.1 ± 0.63 | C[C@H]1[C@H](C)CC[C@]2(C(=O)O)CC[C@]3(C)C(=CC[C@@H]4[C@@]5(C)CC[C@H](O)C(C)(C)[C@@H]5CC[C@]43C)[C@H]12 [UA, 3β-hydroxy-urs-12-en-28-oic acid] | – | 21.3 ± 1.76 | IC50 [6]: 33.1 to 68.8 µM |
| 10.32 ± 0.02 | 9.24 ± 0.13 | 8.56 ± 0.07 | 6.62 ± 0.21 | CC(=O)O[C@H]1C(=O)[C@@]2(C)[C@H]([C@H](OC(=O)c3ccccc3)[C@]3(O)C[C@H](OC(=O)[C@H](O)[C@@H](NC(=O)c4ccccc4)c4ccccc4)C(C)=C1C3(C)C)[C@]1(OC(C)=O)CO[C@@H]1C[C@@H]2O [Paclitaxel] | – | 7.17 ± 0.08 | – |
| – | – | – | – | N[C@@H](CS)C(=O)O [L-Cys, L-cysteine] | 15000 | – | – |

Reference: PMC4650901 (Scientific Reports, 2014)
